# Columns and labels:
# [1] = Stability at 120 degC after 1 hr; assay type: physicochemical; settings: read-out: Stability
# Method in brief: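 Prodrugs at 0.5% in 0.5% HPMC/5% dextrose, pH 6.7, in closed vials, autoclaved at 120 °C for 1 h. After cooling, percent remaining was assessed by reverse-phase HPLC with diode-array and ELSD detection.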
# [2] = target: Vascular endothelial growth factor receptor 2 (Homo sapiens, UniProt P35968); test: Inhibition of VEGFR2
# [3] = target: Proto-oncogene tyrosine-protein kinase Src (Homo sapiens, UniProt P12931); test: Inhibition of Src
# [4] = Stability in Dutch-belted rabbit eye assessed as hydrolysis rate; assay type: ADME, tissue-based, Oryctolagus cuniculus
# Method in brief: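 Two Dutch-Belted rabbit eyeballs were homogenized in 1× RIPA buffer. Prodrug (from 1 mg/mL DMSO stock) was added to a final 5 µg/mL and kept at 37 °C, sampled at 0, 0.25, 1, 2 and 6 h. Controls were prodrug in RIPA buffer for 120 min at 37 °C. Supernatants were analyzed by LC/MS/MS for prodrug and released parent phenol.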
# Vascular endothelial growth factor receptor 2, sequence (P35968 whole entry): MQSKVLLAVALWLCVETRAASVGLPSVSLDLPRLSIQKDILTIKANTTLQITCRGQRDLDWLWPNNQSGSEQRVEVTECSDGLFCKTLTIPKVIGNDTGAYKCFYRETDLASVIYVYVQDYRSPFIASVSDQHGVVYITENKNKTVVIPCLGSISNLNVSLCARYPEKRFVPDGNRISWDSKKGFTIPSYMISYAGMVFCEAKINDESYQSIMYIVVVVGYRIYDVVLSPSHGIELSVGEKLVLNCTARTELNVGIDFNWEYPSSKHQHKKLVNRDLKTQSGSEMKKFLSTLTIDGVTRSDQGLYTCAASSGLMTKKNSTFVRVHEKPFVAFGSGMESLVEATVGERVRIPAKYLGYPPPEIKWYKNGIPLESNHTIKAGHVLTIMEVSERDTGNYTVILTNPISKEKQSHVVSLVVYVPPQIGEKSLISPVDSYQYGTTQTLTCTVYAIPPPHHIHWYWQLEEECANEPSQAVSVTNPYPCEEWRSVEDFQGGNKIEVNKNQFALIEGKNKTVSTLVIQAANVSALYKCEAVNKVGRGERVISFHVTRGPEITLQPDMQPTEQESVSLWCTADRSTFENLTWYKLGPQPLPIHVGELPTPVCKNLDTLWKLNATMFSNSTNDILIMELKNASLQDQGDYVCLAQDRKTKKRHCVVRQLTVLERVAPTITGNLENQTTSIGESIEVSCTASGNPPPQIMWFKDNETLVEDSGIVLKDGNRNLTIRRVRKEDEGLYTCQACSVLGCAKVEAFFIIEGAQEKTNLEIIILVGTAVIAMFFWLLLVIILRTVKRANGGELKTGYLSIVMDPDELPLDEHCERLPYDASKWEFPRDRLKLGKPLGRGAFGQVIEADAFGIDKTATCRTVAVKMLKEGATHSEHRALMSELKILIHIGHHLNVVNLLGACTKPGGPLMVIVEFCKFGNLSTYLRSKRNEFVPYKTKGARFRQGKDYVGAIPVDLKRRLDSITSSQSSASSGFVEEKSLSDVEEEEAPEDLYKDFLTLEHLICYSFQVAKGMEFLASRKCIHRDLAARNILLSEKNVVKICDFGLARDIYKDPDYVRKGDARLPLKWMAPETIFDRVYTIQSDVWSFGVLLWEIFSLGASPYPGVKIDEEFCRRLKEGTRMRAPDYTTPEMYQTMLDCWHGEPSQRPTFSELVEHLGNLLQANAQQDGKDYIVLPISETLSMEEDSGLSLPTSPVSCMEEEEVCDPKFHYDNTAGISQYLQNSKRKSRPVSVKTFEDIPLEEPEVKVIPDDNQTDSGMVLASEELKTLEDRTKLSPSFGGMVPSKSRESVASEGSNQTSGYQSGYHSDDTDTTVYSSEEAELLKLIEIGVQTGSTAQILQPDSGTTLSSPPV
# Proto-oncogene tyrosine-protein kinase Src, sequence (P12931 2-536 limits assumed): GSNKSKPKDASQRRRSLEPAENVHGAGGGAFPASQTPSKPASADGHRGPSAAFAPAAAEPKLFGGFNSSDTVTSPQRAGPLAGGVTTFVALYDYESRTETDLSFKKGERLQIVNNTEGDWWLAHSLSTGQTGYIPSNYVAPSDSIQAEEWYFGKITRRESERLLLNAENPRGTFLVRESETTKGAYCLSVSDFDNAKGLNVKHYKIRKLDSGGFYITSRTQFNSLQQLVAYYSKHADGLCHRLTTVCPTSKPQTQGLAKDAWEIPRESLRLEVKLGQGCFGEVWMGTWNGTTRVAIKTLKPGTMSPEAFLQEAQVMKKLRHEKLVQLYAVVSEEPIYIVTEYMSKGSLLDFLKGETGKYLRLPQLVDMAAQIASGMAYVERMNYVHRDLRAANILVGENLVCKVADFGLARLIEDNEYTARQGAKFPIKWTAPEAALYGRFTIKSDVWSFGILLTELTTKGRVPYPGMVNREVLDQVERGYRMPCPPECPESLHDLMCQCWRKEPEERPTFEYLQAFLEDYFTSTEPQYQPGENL
SMILES,remaining at 1 h [1],IC50 [2],further results
Cc1cc(-c2cc(OP(=O)(O)O)ccc2Cl)cc2nnc(Nc3ccc(OCCN4CCCC4)cc3)nc12,< 20%,–,–
Cc1cc(-c2ccccc2)cc2nnc(Nc3ccc(OCCN4CCCC4)cc3)nc12,–,530 nM,–
Cc1cc(-c2cc(O)ccc2Cl)cc2nnc(Nc3ccc(S(=O)(=O)NCCN4CCCC4)cc3)nc12,–,4.7 nM,–
Cc1cc(-c2cc(O)ccc2Cl)cc2nnc(Nc3ccc(CCCN4CCCC4)cc3)nc12,–,2.7 nM,IC50 [3]: 1.5 nM
Cc1cc(-c2cc(OC(=O)C(C)(C)C)ccc2Cl)cc2nnc(Nc3ccc(OCCN4CCCC4)cc3)nc12,> 90%,–,Stability [4]: 172 ng/mL/h

# More lines, main results first:
remaining at 1 h [1],IC50 [2],SMILES,further results
–,1.8 nM,Cc1cc(-c2cc(O)ccc2Cl)cc2nnc(Nc3ccc(C(=O)N4CCNCC4)cc3)nc12,–
–,1.7 nM,Cc1cc(-c2cc(O)ccc2Cl)cc2nnc(Nc3ccc(S(=O)(=O)C4CCNCC4)cc3)nc12,–
> 90%,–,Cc1cccc(C)c1C(=O)Oc1ccc(Cl)c(-c2cc(C)c3nc(Nc4ccc(OCCN5CCCC5)cc4)nnc3c2)c1,Stability [4]: 1.1 ng/mL/h
–,1900 nM,Cc1cc(-c2ccccc2Cl)cc2nnc(Nc3ccc(OCCN4CCCC4)cc3)nc12,–

# Source: ChEMBL document CHEMBL1144020, “Development of prodrug 4-chloro-3-(5-methyl-3-{[4-(2-pyrrolidin-1-ylethoxy)phenyl]amino}-1,2,4-benzotriazin-7-yl)phenyl benzoate (TG100801): a topically administered therapeutic candidate in clinical trials for the treatment of age-related macular degeneration” (J Med Chem, 2008)
